Calls of active or inactive are those of the source. The rule behind the calls is not given here.
Assays:
[1] = system: MIA PaCa-2; experiment: Cytotoxicity against human MIA PaCa-2 cells assessed as inhibition of cell growth incubated for overnight in galactose-containing medium followed by compound addition and measured after 3 days by MTT assay; type: functional, cell-based; settings: MIA PaCa-2, 72 h
Method in brief: (§1)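 MIA PaCa-2 3-day MTT in glucose medium (RPMI 1640 + 10% FBS) or galactose medium (glucose-free RPMI + 10 mM galactose + 10% FBS). Galactose wells are seeded at 8000 cells/well. MTT read-out is at 570 nm after DMSO solubilization. IC50 is by nonlinear regression; ≥3 independent experiments.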

[2] = system: MIA PaCa-2; experiment: Cytotoxicity against human MIA PaCa-2 cells assessed as inhibition of cell growth incubated for overnight in glucose-containing medium followed by compound addition and measured after 3 days by MTT assay; type: functional, cell-based; settings: MIA PaCa-2, 72 h; method in brief: as §1
[3] = system: MIA PaCa-2; experiment: Cytotoxicity against human MIA PaCa-2 cells assessed as inhibition of cell growth incubated for overnight in glucose-containing medium followed by compound addition and measured after 7 days by MTT assay; type: functional, cell-based; settings: MIA PaCa-2, 168 h
Method in brief: (§2)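 7-day MTT in glucose medium (RPMI 1640 + 10% FBS). Seeding is 200 cells/well for MIA PaCa-2 and 300 cells/well for BxPC-3, overnight at 37 °C, 5% CO2, before compound. MTT 3 mg/mL is added for 4 h, then DMSO, and absorbance is read at 570 nm. IC50 is by nonlinear regression; ≥3 independent experiments.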

[4] = system: BXPC-3; experiment: Cytotoxicity against human BXPC-3 cells assessed as inhibition of cell growth incubated for overnight in glucose-containing medium followed by compound addition and measured after 7 days by MTT assay; type: functional, cell-based; settings: BXPC-3, 168 h; method in brief: as §2
[5] = Inhibition of oxidative phosphorylation in human MIA PaCa-2 cells assessed as reduction in ATP production incubated for 24 hrs in glucose-containing medium by celltiter-glo luminescence cell viability assay; type: functional, cell-based; settings: MIA PaCa-2, 24 h
Method in brief: (§3)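 MIA PaCa-2 cells are seeded at 10000 cells/well in glucose RPMI + 10% FBS or in glucose-free RPMI + 10 mM galactose + 10% FBS. Total ATP is measured by CellTiter-Glo luminescence 24 h after compound. IC50 is by nonlinear regression; ≥3 independent experiments.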

[6] = Metabolic stability in human liver microsomes assessed as half life at 10 uM measured up to 60 mins in presence of NADPH by LC-MS/MS analysis; type: ADME, Microsome; settings: for half-life at 10 µM: liver microsomes; for t1/2: microsomes, 1 h, 10 µM
[7] = Toxicity in C57BL/6 mouse allografted with mouse Panc02 cells assessed as drug tolerability at 2.5 mg/kg, ip administered once a day for 28 days; type: organism-based; settings: in vivo, 672 h, time 28 day
[8] = Inhibition of oxidative phosphorylation in human MIA PaCa-2 cells assessed as reduction in ATP production incubated for 24 hrs in galactose-containing medium by celltiter-glo luminescence cell viability assay; type: functional, cell-based; settings: MIA PaCa-2, 24 h; method in brief: as §3
[9] = Metabolic stability in mouse liver microsomes assessed as half life at 10 uM measured up to 60 mins in presence of NADPH by LC-MS/MS analysis; type: ADME, Microsome; settings: for half-life at 10 µM: liver microsomes; for t1/2: microsomes, 1 h, 10 µM
[10] = system: Panc02; experiment: Antitumor activity against mouse Panc02 cells allografted in C57BL/6 mouse syngeneic model assessed as tumor growth inhibition at 2.5 mg/kg, ip administered once daily for 28 days and measured twice per week; type: functional, organism-based; settings: time 28.0 day
Method in brief: (§4)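 Female C57BL/6 mice, 6-10 weeks old, get 5×10^6 Pan02 cells s.c. in the right flank and are randomized at ~100 mm3 (n = 5/group). Dosing is daily for 28 days. Vehicle is 10% DMSO/50% PG/40% saline, except 15 mg/kg uses 10% DMSO/60% PG/30% saline. Caliper volume (length×width²)/2 and body weight are recorded twice weekly.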

[11] = Toxicity in C57BL/6 mouse allografted with mouse Panc02 cells assessed as body weight loss at 2.5 mg/kg, ip administered once a day for 28 days and measured twice per week; type: organism-based; settings: in vivo, 672 h, time 28 day; method in brief: as §4
[12] = Toxicity in C57BL/6 mouse allografted with mouse Panc02 cells assessed as body weight loss at 7.5 mg/kg, ip administered once a day for 28 days and measured twice per week; type: organism-based; settings: in vivo, 672 h, time 28 day; method in brief: as §4
[13] = Toxicity in C57BL/6 mouse allografted with mouse Panc02 cells assessed as drug tolerability at 7.5 mg/kg, ip administered once a day for 28 days; type: organism-based; settings: in vivo, 672 h, time 28 day

Row | SMILES | IC50 [1] [µM] | IC50 [2] [µM] | IC50 [3] [µM] | IC50 [4] [µM] | other results
1 | CCN(CC)S(=O)(=O)c1ccc(S(=O)(=O)N2CCC[C@@H](C(=O)N3CC[C@@H](OC)C3)C2)cc1 | 1.07 | > 10 | 3.91 | 11.5 | –
2 | CCN(CC)S(=O)(=O)c1ccc(S(=O)(=O)N2CCC[C@@H](C(=O)N3CCOCC3)C2)cc1 | 0.16 | > 10 | 0.35 | 0.79 | –
3 | O=C([C@@H]1CCCN(S(=O)(=O)c2ccc(S(=O)(=O)C3CCC3)cc2)C1)N1CCC(F)(F)CC1 | 0.0126 | > 3 | 0.009 | 0.078 | IC50 [5]: > 3 µM; half-life at 10 µM [6]: > 60 min; Activity [7]: Non-Toxic; IC50 [8]: 0.0158 µM; half-life at 10 µM [9]: 44 min; Activity [10]: Active; Activity [11]: Non-Toxic
4 | CCN(CC)S(=O)(=O)c1ccc(S(=O)(=O)N2CCC[C@@H](C(=O)N3CCC(C(F)F)CC3)C2)cc1 | 0.14 | > 10 | 0.42 | 0.45 | –
5 | CCOC(=O)[C@@H]1CCCN(S(=O)(=O)c2ccc(S(=O)(=O)N(CC)CC)cc2)C1 | – | – | – | – | GI50 ([3]; time 7 day): 0.6 µM
6 | CN(C)S(=O)(=O)c1ccc(S(=O)(=O)N2CCC[C@@H](C(=O)N3CCC(F)(F)CC3)C2)cc1 | 0.0724 | > 3 | – | 0.56 | IC50 [5]: > 3 µM; half-life at 10 µM [6]: > 60 min; Activity [12]: Non-Toxic; IC50 [8]: 0.0789 µM; half-life at 10 µM [9]: 32 min; Activity [13]: Non-Toxic
7 | O=C([C@@H]1CCCN(S(=O)(=O)c2ccc(S(=O)(=O)C3CC3)cc2)C1)N1CCC(F)(F)CC1 | – | – | 0.026 | 0.129 | –
8 | CCN(CC)S(=O)(=O)c1ccc(S(=O)(=O)N2CCC[C@@H](C(=O)N[C@H]3CCOC3)C2)cc1 | 0.29 | > 10 | 1.67 | 5.27 | –
9 | CCN(CC)S(=O)(=O)c1ccc(S(=O)(=O)N2CCC[C@@H](C(=O)N3CCC(OC)CC3)C2)cc1 | 0.05 | > 10 | 0.14 | 1.42 | –
10 | CCN(CC)S(=O)(=O)c1ccc(S(=O)(=O)N2CCC[C@@H](C(=O)N[C@@H]3CCOC3)C2)cc1 | 0.1 | > 10 | 0.75 | 2.27 | –
11 | CCN(CC)S(=O)(=O)c1ccc(S(=O)(=O)N2CCC[C@@H](C(=O)N3CC[C@H](OC)C3)C2)cc1 | 0.46 | > 10 | 2.46 | 6.75 | –
12 | CCC(CC)S(=O)(=O)c1ccc(S(=O)(=O)N2CCC[C@@H](C(=O)N3CCC(F)(F)CC3)C2)cc1 | – | – | 0.013 | 0.04 | t1/2 [6]: 17.1 min; t1/2 [9]: 8.7 min
13 | CCN(CC)S(=O)(=O)c1ccc(S(=O)(=O)N2CCC[C@@H](C(=O)N3CCC(COC)CC3)C2)cc1 | 0.05 | > 10 | 0.25 | 1.36 | –
14 | CCN(CC)S(=O)(=O)c1ccc(S(=O)(=O)N2CCC[C@@H](C(=O)NC3CCOCC3)C2)cc1 | 1.35 | > 10 | 3.77 | 8.57 | –
15 | CCN(CC)C(=O)c1ccc(S(=O)(=O)N2CCC[C@@H](C(=O)N3CCC(F)(F)CC3)C2)cc1 | – | – | 0.07 | 0.24 | –
16 | CCN(CC)S(=O)(=O)c1ccc(S(=O)(=O)N2CCC[C@@H](C(=O)N[C@H]3CC[C@@H](OC)CC3)C2)cc1 | 0.59 | > 10 | 0.96 | 2.15 | –
17 | CC(C)CS(=O)(=O)c1ccc(S(=O)(=O)N2CCC[C@@H](C(=O)N3CCC(F)(F)CC3)C2)cc1 | – | – | 0.08 | 0.311 | –
18 | CCN(CC)S(=O)(=O)c1ccc(S(=O)(=O)N2CCC[C@@H](C(=O)N3CCS(=O)(=O)CC3)C2)cc1 | 0.22 | > 10 | 0.9 | 4.43 | –
19 | CCN(CC)S(=O)(=O)c1ccc(S(=O)(=O)N2CCC[C@@H](C(=O)N[C@H]3CC[C@H](OC)CC3)C2)cc1 | 2.29 | > 10 | 1.35 | 2 | –
20 | CCN(CC)S(=O)(=O)c1ccc(S(=O)(=O)N2CCC[C@@H](C(=O)N3CCC(C(F)(F)F)CC3)C2)cc1 | 0.11 | > 10 | 0.32 | 0.37 | –
21 | FC(F)(F)c1ccc(/C=C/c2nc(COc3ccc(CCCCn4ccnn4)cc3)co2)cc1 [MUBRITINIB] | – | – | 0.051 | – | –
22 | CCN(CC)S(=O)(=O)c1ccc(S(=O)(=O)N2CCC[C@@H](C(=O)N3CCC(F)(F)CC3)C2)cc1 | 0.019 | > 10 | 0.016 | 0.12 | IC50 [5]: > 3 µM; half-life at 10 µM [6]: 2.74 min; IC50 [8]: 0.0213 µM; t1/2 [9]: 2.6 min
23 | CCN(CC)S(=O)(=O)c1ccc(S(=O)(=O)N2CCC[C@@H](C(=O)N3CCC(O)CC3)C2)cc1 | 0.23 | > 10 | 0.87 | 4.71 | –
24 | CP(C)(=O)c1ccc(S(=O)(=O)N2CCC[C@@H](C(=O)N3CCC(F)(F)CC3)C2)cc1 | – | – | > 30 | > 30 | –
25 | O=C([C@@H]1CCCN(S(=O)(=O)c2ccc(S(=O)(=O)N3CC[C@H](O)C3)cc2)C1)N1CCC(F)(F)CC1 | – | – | 0.59 | 0.58 | –
26 | O=C([C@@H]1CCCN(S(=O)(=O)c2ccc(S(=O)(=O)C3COC3)cc2)C1)N1CCC(F)(F)CC1 | – | – | 0.11 | 0.361 | –
27 | CC(C)NS(=O)(=O)c1ccc(S(=O)(=O)N2CCC[C@@H](C(=O)N3CCC(F)(F)CC3)C2)cc1 | – | – | 0.35 | 0.47 | t1/2 [6]: 19.7 min; t1/2 [9]: 23.1 min
28 | CCP(=O)(CC)c1ccc(S(=O)(=O)N2CCC[C@@H](C(=O)N3CCC(F)(F)CC3)C2)cc1 | – | – | 21.5 | > 30 | –
